Experimental data from ChEMBL document CHEMBL1125330, “N-substituted pyrazino[2,3-c][1,2,6]thiadiazine 2,2-dioxides. A new class of diuretics” (J Med Chem, 1992).

Assays:
Settings in all cases: in vivo
Rattus norvegicus [1] = assay: Mean Chlorine excretion in rats when compound administered at 10 mg/kg po and vehicle dosed at 33.59 umol/kg; format: ADME, organism-based; parameters: dose 10 mg/kg, route oral
How it was run: (§1)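 Male Sprague-Dawley rats (HC/CFY, 175-200 g), no food or water for 18 h before and during the test. Single gavage dose (2.5-160 mg/kg; vehicle 1% carboxymethyl cellulose/0.1% Tween 80, 0.5 mL/100 g bw), then distilled water 2.5 mL/100 g bw po. Individual metabolic cages, 6 h urine. K+ by flame photometry, Cl- colorimetric, as mequiv/6 h/kg bw; unpaired Student t-test vs control.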

Rattus norvegicus [2] = assay: Mean Chlorine excretion in rats when compound administered at 5 mg/kg po and vehicle dosed at 16.79 umol/kg; format: ADME, organism-based; parameters: dose 5 mg/kg, route oral; how it was run: as §1
Rattus norvegicus [3] = assay: Mean Chlorine excretion in rats when compound administered at 0 mg/kg po and vehicle dosed at 0 umol/kg; format: ADME, organism-based; parameters: dose 0 mg/kg, route oral
Rattus norvegicus [4] = assay: Mean Chlorine excretion in rats when compound administered at 80 mg/kg po and vehicle dosed at 268.71 umol/kg; format: ADME, organism-based; parameters: dose 80 mg/kg, route oral; how it was run: as §1
Rattus norvegicus [5] = assay: Mean potassium excretion in rats when compound administered at 20 mg/kg po and vehicle dosed at 67.18 umol/kg; format: ADME, organism-based; parameters: dose 20 mg/kg, route oral; how it was run: as §1
Rattus norvegicus [6] = assay: Mean potassium excretion in rats when compound administered at 40 mg/kg po and vehicle dosed at 134.35 umol/kg; format: ADME, organism-based; parameters: dose 40 mg/kg, route oral; how it was run: as §1
Rattus norvegicus [7] = assay: Mean potassium excretion in rats when compound administered at 5 mg/kg po and vehicle dosed at 16.79 umol/kg; format: ADME, organism-based; parameters: dose 5 mg/kg, route oral
How it was run: (§2)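 Male Sprague-Dawley rats (HC/CFY, 175-200 g) fasted and water-deprived 18 h before and during the test. Dosed by gavage at 2.5-160 mg/kg in 1% carboxymethyl cellulose/0.1% Tween 80, 0.5 mL/100 g bw. Immediately hydrated with water (2.5 mL/100 g bw, po). Urine collected 6 h in metabolic cages; Na+ and K+ by flame photometry; mean mequiv/6 h/kg bw; nonpaired Student t-test.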

Rattus norvegicus [8] = assay: Mean potassium excretion in rats when compound administered at 80 mg/kg po and vehicle dosed at 268.71 umol/kg; format: ADME, organism-based; parameters: dose 80 mg/kg, route oral; how it was run: as §2
Rattus norvegicus [9] = assay: Urinary sodium 2 hr after the compound was administered 10 mg/kg po in rat; format: ADME, organism-based, Urine; parameters: dose 10 mg/kg, route oral
How it was run: (§3)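 Onset and duration study in fasted, water-loaded male Sprague-Dawley rats housed two per metabolic cage, six pairs per group. Single oral dose given, then water 2.5 mL/100 g po. Urine volume and sodium (flame photometry) measured over 0-1, 1-2, 2-3, 3-4 and 4-6 h intervals. Mean values compared with vehicle by Student t-test.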

Rattus norvegicus [10] = assay: Urinary sodium 3h after the compound was administered 10 mg/kg po in rat; format: ADME, organism-based, Urine; parameters: dose 10 mg/kg, route oral; how it was run: as §3
Rattus norvegicus [11] = assay: Urinary sodium 4 hr after the compound was administered 10 mg/kg po in rat; format: ADME, organism-based, Urine; parameters: dose 10 mg/kg, route oral; how it was run: as §3
Rattus norvegicus [12] = assay: Urinary sodium 6 hr after the compound was administered 10 mg/kg po in rat; format: ADME, organism-based, Urine; parameters: dose 10 mg/kg, route oral; how it was run: as §3
Rattus norvegicus [13] = assay: Mean potassium excretion in rats when compound administered at 0 mg/kg po and vehicle dosed at 0 umol/kg; format: ADME, organism-based; parameters: dose 0 mg/kg, route oral; how it was run: as §1
Rattus norvegicus [14] = assay: Mean potassium excretion in rats when compound administered at 10 mg/kg po and vehicle dosed at 33.59 umol/kg; format: ADME, organism-based; parameters: dose 10 mg/kg, route oral; how it was run: as §1
Rattus norvegicus [15] = assay: Mean sodium excretion in rats when compound administered at 0 mg/kg po and vehicle dosed at 0 umol/kg; format: ADME, organism-based; parameters: dose 0 mg/kg, route oral; how it was run: as §2
Rattus norvegicus [16] = assay: Mean sodium excretion in rats when compound administered at 10 mg/kg po and vehicle dosed at 33.59 umol/kg; format: ADME, organism-based; parameters: dose 10 mg/kg, route oral; how it was run: as §2
Rattus norvegicus [17] = assay: Mean sodium excretion in rats when compound administered at 2.5 mg/kg po and vehicle dosed at 8.4 umol/kg; format: ADME, organism-based; parameters: dose 2.5 mg/kg, route oral; how it was run: as §2
Rattus norvegicus [18] = assay: Mean sodium excretion in rats when compound administered at 20 mg/kg po and vehicle dosed at 67.18 umol/kg; format: ADME, organism-based; parameters: dose 20 mg/kg, route oral; how it was run: as §2
Rattus norvegicus [19] = assay: Mean sodium excretion in rats when compound administered at 40 mg/kg po and vehicle dosed at 134.35 umol/kg; format: ADME, organism-based; parameters: dose 40 mg/kg, route oral; how it was run: as §2
Rattus norvegicus [20] = assay: Mean sodium excretion in rats when compound administered at 5 mg/kg po and vehicle dosed at 16.79 umol/kg; format: ADME, organism-based; parameters: dose 5 mg/kg, route oral; how it was run: as §2
Rattus norvegicus [21] = assay: Mean sodium excretion in rats when compound administered at 80 mg/kg po and vehicle dosed at 268.71 umol/kg; format: ADME, organism-based; parameters: dose 80 mg/kg, route oral; how it was run: as §2

NS(=O)(=O)c1cc2c(cc1Cl)NCNS2(=O)=O [HYDROCHLOROTHIAZIDE]
Cl- (Rattus norvegicus [1]): 4.44 m equiv 6hr-1 kg-1 (body weight)-1 | Cl- (Rattus norvegicus [2]): 4.88 m equiv 6hr-1 kg-1 (body weight)-1 | Cl- (Rattus norvegicus [3]): 0.78 m equiv 6hr-1 kg-1 (body weight)-1 | Cl- (Rattus norvegicus [4]): 4.88 m equiv 6hr-1 kg-1 (body weight)-1 | K (Rattus norvegicus [5]): 1.43 m equiv 6hr-1 kg-1 (body weight)-1 | K (Rattus norvegicus [6]): 1.64 m equiv 6hr-1 kg-1 (body weight)-1 | K (Rattus norvegicus [7]): 1.23 m equiv 6hr-1 kg-1 (body weight)-1 | K (Rattus norvegicus [8]): 1.57 m equiv 6hr-1 kg-1 (body weight)-1 | Urinary Na+ (Rattus norvegicus [9]): 0.39 m equiv | Urinary Na+ (Rattus norvegicus [10]): 0.17 m equiv | Urinary Na+ (Rattus norvegicus [11]): 0.16 m equiv | Urinary Na+ (Rattus norvegicus [12]): 0.24 m equiv | K (Rattus norvegicus [13]): 0.53 m equiv 6hr-1 kg-1 (body weight)-1 | K (Rattus norvegicus [14]): 1.14 m equiv 6hr-1 kg-1 (body weight)-1 | Na (Rattus norvegicus [15]): 0.32 m equiv 6hr-1 kg-1 (body weight)-1 | Na (Rattus norvegicus [16]): 2.86 m equiv 6hr-1 kg-1 (body weight)-1 | Na (Rattus norvegicus [17]): 2.14 m equiv 6hr-1 kg-1 (body weight)-1 | Na (Rattus norvegicus [18]): 3.05 m equiv 6hr-1 kg-1 (body weight)-1 | Na (Rattus norvegicus [19]): 2.78 m equiv 6hr-1 kg-1 (body weight)-1 | Na (Rattus norvegicus [20]): 3.03 m equiv 6hr-1 kg-1 (body weight)-1 | Na (Rattus norvegicus [21]): 3.19 m equiv 6hr-1 kg-1 (body weight)-1
